Data published in ChEMBL document CHEMBL4270513, “Replacement of Arg with Nle and modified D-Phe in the core sequence of MSHs, Ac-His-D-Phe-Arg-Trp-NH2, leads to hMC1R selectivity and pigmentation” (Eur J Med Chem, 2018).
Activity calls are given as the source filed them. The rule behind the calls is not given here. Square brackets hold non-standard residues; d marks the D form. Peptide text beside a SMILES is read from it. dPhe(4-CF3) = N[C@H](Cc1ccc(C(F)(F)F)cc1)C(=O)O; dPhe(4-Br) = N[C@H](Cc1ccc(Br)cc1)C(=O)O; dPhe(4-Cl) = N[C@H](Cc1ccc(Cl)cc1)C(=O)O; dPhe(4-F) = N[C@H](Cc1ccc(F)cc1)C(=O)O; d2Nal = N[C@H](Cc1ccc2ccccc2c1)C(=O)O; Nle = CCCC[C@H](N)C(=O)O

Assays:
Melanocortin receptor 5 [1] = biological target: T1, Melanocortin receptor 5 (Homo sapiens, UniProt P33032); assay: Displacement of [125I]-[Nle4,d-Phe7]-alpha-MSH from human MC5R expressed in HEK293 cells after 40 mins by gamma counting analysis; assay type: cell-based
[2] = biological target: T2, Melanocyte-stimulating hormone receptor (Homo sapiens, UniProt Q01726); assay: Agonist activity at human MC1R expressed in HEK293 cells after 3 mins by cAMP assay; assay type: functional, cell-based
Melanocortin receptor 5 [3] = biological target: T1, Melanocortin receptor 5; assay: Agonist activity at human MC5R expressed in HEK293 cells after 3 mins by cAMP assay; assay type: functional, cell-based
[4] = biological target: T2, Melanocyte-stimulating hormone receptor; assay: Displacement of [125I]-[Nle4,d-Phe7]-alpha-MSH from human MC1R expressed in HEK293 cells after 40 mins by gamma counting analysis; assay type: cell-based
Melanocortin receptor 3 [5] = biological target: T3, Melanocortin receptor 3 (Homo sapiens, UniProt P41968); assay: Displacement of [125I]-[Nle4,d-Phe7]-alpha-MSH from human MC3R expressed in HEK293 cells after 40 mins by gamma counting analysis; assay type: cell-based
Melanocortin receptor 3 [6] = biological target: T3, Melanocortin receptor 3; assay: Agonist activity at human MC3R expressed in HEK293 cells after 3 mins by cAMP assay; assay type: functional, cell-based
[7] = biological target: T2, Melanocyte-stimulating hormone receptor; assay: Displacement of [125I]-[Nle4,d-Phe7]-alpha-MSH from human MC1R expressed in HEK293 cells at 10 uM after 40 mins by gamma counting analysis relative to control; assay type: cell-based
Outline: (§1)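 Binding efficiency = maximal % displacement of [125I]-NDP-α-MSH observed at 10 μM peptide; 0% displacement at 10 μM scored as no binding.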

[8] = biological target: T2, Melanocyte-stimulating hormone receptor; assay: Agonist activity at human MC1R expressed in HEK293 cells at 10 uM after 3 mins by cAMP assay relative to MT-2; assay type: functional, cell-based
Outline: (§2)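 cAMP produced at a single 10 μM peptide concentration, expressed as % of the response to MT-II run as control; 0% accumulation reported as no activity.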

Melanocortin receptor 5 [9] = biological target: T1, Melanocortin receptor 5; assay: Agonist activity at human MC5R expressed in HEK293 cells at 10 uM after 3 mins by cAMP assay relative to MT-2; assay type: functional, cell-based; outline: as §2
Melanocortin receptor 5 [10] = biological target: T1, Melanocortin receptor 5; assay: Displacement of [125I]-[Nle4,d-Phe7]-alpha-MSH from human MC5R expressed in HEK293 cells at 10 uM after 40 mins by gamma counting analysis relative to control; assay type: cell-based; outline: as §1
Melanocortin receptor 3 [11] = biological target: T3, Melanocortin receptor 3; assay: Displacement of [125I]-[Nle4,d-Phe7]-alpha-MSH from human MC3R expressed in HEK293 cells at 10 uM after 40 mins by gamma counting analysis relative to control; assay type: cell-based; outline: as §1
Melanocortin receptor 3 [12] = biological target: T3, Melanocortin receptor 3; assay: Agonist activity at human MC3R expressed in HEK293 cells at 10 uM after 3 mins by cAMP assay relative to MT-2; assay type: functional, cell-based; outline: as §2
Melanocortin receptor 4 [13] = biological target: T4, Melanocortin receptor 4 (Homo sapiens, UniProt P32245); assay: Agonist activity at human MC4R expressed in HEK293 cells after 3 mins by cAMP assay; assay type: functional, cell-based
Melanocortin receptor 4 [14] = biological target: T4, Melanocortin receptor 4; assay: Displacement of [125I]-[Nle4,d-Phe7]-alpha-MSH from human MC4R expressed in HEK293 cells after 40 mins by gamma counting analysis; assay type: cell-based
Anolis carolinensis = assay: Induction of pigmentation effect in lizard at 3 ug/g, ip at 1 hr post dose; assay type: functional, organism-based
Outline: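 Anolis carolinensis lizards, peptide dissolved in saline at 1 mM, single intraperitoneal dose of 3 μg/g body weight; vehicle-injected animals as control. Skin colour change versus pre-injection appearance scored visually and photographed, followed up to 24 h.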

Homo sapiens [15] = organism: Homo sapiens; assay: Selectivity ratio of EC50 for human MC5R to EC50 for human MC1R
Homo sapiens [16] = organism: Homo sapiens; assay: Selectivity ratio of EC50 for human MC3R to EC50 for human MC1R
Homo sapiens [17] = organism: Homo sapiens; assay: Selectivity ratio of EC50 for human MC4R to EC50 for human MC1R

T3 sequence (P41968 whole entry): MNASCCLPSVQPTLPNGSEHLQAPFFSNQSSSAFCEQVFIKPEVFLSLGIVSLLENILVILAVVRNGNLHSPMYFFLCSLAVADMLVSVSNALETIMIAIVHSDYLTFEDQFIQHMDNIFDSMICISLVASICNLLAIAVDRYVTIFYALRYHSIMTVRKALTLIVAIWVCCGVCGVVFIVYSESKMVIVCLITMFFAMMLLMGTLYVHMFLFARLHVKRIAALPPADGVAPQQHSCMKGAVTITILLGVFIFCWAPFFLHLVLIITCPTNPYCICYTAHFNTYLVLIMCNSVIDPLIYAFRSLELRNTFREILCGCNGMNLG
T1 sequence (P33032 whole entry): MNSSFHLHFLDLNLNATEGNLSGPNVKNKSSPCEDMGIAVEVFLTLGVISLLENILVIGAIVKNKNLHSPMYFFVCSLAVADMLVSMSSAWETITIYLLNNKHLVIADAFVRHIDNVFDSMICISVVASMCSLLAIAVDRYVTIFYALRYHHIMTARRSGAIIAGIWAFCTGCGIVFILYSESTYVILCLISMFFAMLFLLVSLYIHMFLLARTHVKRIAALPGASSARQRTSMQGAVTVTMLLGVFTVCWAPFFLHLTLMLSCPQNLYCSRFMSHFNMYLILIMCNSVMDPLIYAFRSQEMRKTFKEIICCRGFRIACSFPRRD
T4 sequence (P32245 whole entry): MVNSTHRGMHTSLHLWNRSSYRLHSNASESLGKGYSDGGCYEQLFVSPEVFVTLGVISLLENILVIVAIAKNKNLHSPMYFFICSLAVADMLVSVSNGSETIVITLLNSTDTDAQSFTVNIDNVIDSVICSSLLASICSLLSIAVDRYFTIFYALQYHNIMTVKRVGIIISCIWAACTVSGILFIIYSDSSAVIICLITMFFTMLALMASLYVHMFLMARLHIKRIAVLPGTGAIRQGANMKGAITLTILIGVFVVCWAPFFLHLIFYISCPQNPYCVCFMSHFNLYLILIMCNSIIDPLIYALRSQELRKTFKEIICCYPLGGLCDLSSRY

Row | Structure (SMILES) | IC50 (Melanocortin receptor 5 [1]) [nM] | EC50 [2] [nM] | EC50 (Melanocortin receptor 5 [3]) [nM] | IC50 [4] [nM] | IC50 (Melanocortin receptor 3 [5]) [nM] | EC50 (Melanocortin receptor 3 [6]) [nM] | %max [7] [%] | Activity [8] [%] | Activity (Melanocortin receptor 5 [9]) [%] | %max (Melanocortin receptor 5 [10]) [%] | %max (Melanocortin receptor 3 [11]) [%] | Activity (Melanocortin receptor 3 [12]) [%] | EC50 (Melanocortin receptor 4 [13]) [nM] | IC50 (Melanocortin receptor 4 [14]) [nM] | Activity (Anolis carolinensis) | Ratio EC50 (Homo sapiens [15]) | Ratio EC50 (Homo sapiens [16]) | Ratio EC50 (Homo sapiens [17])
1 | CC(=O)N[C@@H](Cc1cnc[nH]1)C(=O)N[C@H](Cc1ccccc1)C(=O)N[C@@H](CCCN=C(N)N)C(=O)N[C@@H](Cc1c[nH]c2ccccc12)C(N)=O | 109 | 4.3 | 3.9 | 105 | 63 | 7.1 |  |  |  |  |  |  |  |  |  |  |  | 
2 | CC(=O)N[C@@H](Cc1cnc[nH]1)C(=O)N[C@H](Cc1ccccc1)C(=O)N[C@@H](CCCNC(=N)N)C(=O)N[C@@H](Cc1c[nH]c2ccccc12)C(N)=O |  |  |  |  |  |  | 100 | 100 | 63 | 100 | 100 | 100 |  |  |  |  |  | 
3 | CCCC[C@H](NC(=O)[C@@H](Cc1ccc2ccccc2c1)NC(=O)[C@H](Cc1cnc[nH]1)NC(C)=O)C(=O)N[C@@H](Cc1c[nH]c2ccccc12)C(N)=O (Ac-H[d2Nal][Nle]W-NH2) |  | 418 |  | > 1000 | > 1000 | 255 | 65 | 100 | 0 | 0 | 80 | 17 | 133 | > 1000 |  |  |  | 
4 | CCCC[C@H](NC(=O)[C@@H](Cc1ccccc1)NC(=O)[C@H](Cc1cnc[nH]1)NC(C)=O)C(=O)N[C@@H](Cc1c[nH]c2ccccc12)C(N)=O (Ac-H[dF][Nle]W-NH2) | 46 | 52 | 37 | 50 | > 1000 | 120 | 42 | 100 | 48 | 44 | 15 | 100 | 928 | 65 |  |  |  | 
5 | CCCC[C@H](NC(=O)[C@@H](Cc1ccc(Br)cc1)NC(=O)[C@H](Cc1cnc[nH]1)NC(C)=O)C(=O)N[C@@H](Cc1c[nH]c2ccccc12)C(N)=O (Ac-H[dPhe(4-Br)][Nle]W-NH2) |  | 11 | > 1000 | 154 | 224 | 57 | 61 | 100 | 33 | 0 | 51 | 93 | 36 | 53 |  |  |  | 
6 | CCCC[C@H](NC(=O)[C@@H](Cc1ccc(C(F)(F)F)cc1)NC(=O)[C@H](Cc1cnc[nH]1)NC(C)=O)C(=O)N[C@@H](Cc1c[nH]c2ccccc12)C(N)=O (Ac-H[dPhe(4-CF3)][Nle]W-NH2) | 37 | 10 | > 1000 | 339 | 90 | 252 | 49 | 100 | 44 | 37 | 62 | 85 | 407 | 835 | Active | > 100 | 25 | 41
7 | CCCC[C@H](NC(=O)[C@@H](Cc1ccc(Cl)cc1)NC(=O)[C@H](Cc1cnc[nH]1)NC(C)=O)C(=O)N[C@@H](Cc1c[nH]c2ccccc12)C(N)=O (Ac-H[dPhe(4-Cl)][Nle]W-NH2) |  | 6.5 | 433 | 122 | > 1000 | 116 | 81 | 100 | 52 | 0 | 45 | 87 | 17 | > 1000 |  |  |  | 
8 | CCCC[C@H](NC(=O)[C@@H](Cc1ccc(F)cc1)NC(=O)[C@H](Cc1cnc[nH]1)NC(C)=O)C(=O)N[C@@H](Cc1c[nH]c2ccccc12)C(N)=O (Ac-H[dPhe(4-F)][Nle]W-NH2) |  | 25 |  | 243 | > 1000 | 315 | 33 | 100 | 0 | 0 | 13 | 100 | 280 | > 1000 |  |  |  | 
9 | CCCC[C@H](NC(=O)[C@@H](Cc1ccccc1)NC(=O)[C@@H]1CCCN1C(C)=O)C(=O)N[C@@H](Cc1c[nH]c2ccccc12)C(N)=O (Ac-P[dF][Nle]W-NH2) |  |  |  |  | > 1000 |  | 0 | 0 | 0 | 0 | 65 | 0 |  |  |  |  |  | 
10 | CCCC[C@H](NC(=O)[C@@H](Cc1ccc(Br)cc1)NC(=O)[C@@H]1CCCN1C(C)=O)C(=O)N[C@@H](Cc1c[nH]c2ccccc12)C(N)=O (Ac-P[dPhe(4-Br)][Nle]W-NH2) |  | > 1000 |  | 80 | > 1000 | > 1000 | 30 | 39 | 0 | 0 | 76 | 23.1 |  | 10 |  |  |  | 
11 | CCCC[C@H](NC(=O)[C@@H](Cc1ccc(C(F)(F)F)cc1)NC(=O)[C@@H]1CCCN1C(C)=O)C(=O)N[C@@H](Cc1c[nH]c2ccccc12)C(N)=O (Ac-P[dPhe(4-CF3)][Nle]W-NH2) |  |  |  |  | > 1000 |  | 0 | 0 | 0 | 0 | 33 | 0 |  | 2.1 |  |  |  | 
12 | CCCC[C@H](NC(=O)[C@@H](Cc1ccc(Cl)cc1)NC(=O)[C@@H]1CCCN1C(C)=O)C(=O)N[C@@H](Cc1c[nH]c2ccccc12)C(N)=O (Ac-P[dPhe(4-Cl)][Nle]W-NH2) |  | 3 |  | 1.9 | > 1000 | > 1000 | 18 | 63 | 0 | 0 | 35 | 23.1 |  |  |  |  |  | 
13 | CCCC[C@H](NC(=O)[C@@H](Cc1ccc(F)cc1)NC(=O)[C@@H]1CCCN1C(C)=O)C(=O)N[C@@H](Cc1c[nH]c2ccccc12)C(N)=O (Ac-P[dPhe(4-F)][Nle]W-NH2) |  | > 1000 |  | 0.74 | 46.8 | > 1000 | 28 | 46 | 0 | 0 | 35 | 56 |  |  |  |  |  | 
